High-throughput results: PubChem, several laboratories
In the library only some 2.9% were active in any assay of this set; here they are far more common.
MT stabilize HCS: microtubule stabilizers in HeLa cells. 200,000 tested, 0.83% active. % tubulin-high responders, % at 10 µM. HeLa tubulin immunostaining HCS, 24 h; share of cells brighter than vehicle mean+2SD;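 active = plate Z-score above 3 for both tubulin-high and condensed-nucleus cell shares, with cell loss under 80%, at 10 µM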;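 also: anti alpha tubulin signal scored within the nucleus-defined area of each cell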
Ins promoter up: MIN6 insulin promoter up-regulation. z-score at 5 µM. MIN6 insulin promoter-GFP reporter, high-content imaging; active compounds read high. 190,000 tested, 0.3% active;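 active = z-score above 3 at 5 µM with at least 500 cells counted in the well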
Autophagy HCS: autophagy modulation, high-content screen. calls only at 10 µM (by protocol). AID 463193. MEF GFP-LC3 puncta imaging; test concentration mostly 10 µM. 190,000 tested, 0.98% active;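 active = percentage of spot-positive cells more than 3 SD above its plate mean, without a fluorescence outlier flag or 80% toxicity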;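 also: spot-positive cell cutoff set from DMSO-treated cells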
Wee1 degr inh: blocks degradation of human Wee1 kinase. P30291. HeLa Luc-Wee1K328M stability, luciferase luminescence; 100% = proteasome inhibitor MG132 effect. reporter increase, % at 5 µM. 220,000 tested, 1.2% active;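 active = activation above the mean of all tested compounds plus 3 SD, set per screening run, cut at about 8.8% in these data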;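 also: cells exposed to compound for 20 h before luminescence read; 0% = DMSO alone and 100% = MG132 at 30 µM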
Target sequence (P30291 whole entry K328M): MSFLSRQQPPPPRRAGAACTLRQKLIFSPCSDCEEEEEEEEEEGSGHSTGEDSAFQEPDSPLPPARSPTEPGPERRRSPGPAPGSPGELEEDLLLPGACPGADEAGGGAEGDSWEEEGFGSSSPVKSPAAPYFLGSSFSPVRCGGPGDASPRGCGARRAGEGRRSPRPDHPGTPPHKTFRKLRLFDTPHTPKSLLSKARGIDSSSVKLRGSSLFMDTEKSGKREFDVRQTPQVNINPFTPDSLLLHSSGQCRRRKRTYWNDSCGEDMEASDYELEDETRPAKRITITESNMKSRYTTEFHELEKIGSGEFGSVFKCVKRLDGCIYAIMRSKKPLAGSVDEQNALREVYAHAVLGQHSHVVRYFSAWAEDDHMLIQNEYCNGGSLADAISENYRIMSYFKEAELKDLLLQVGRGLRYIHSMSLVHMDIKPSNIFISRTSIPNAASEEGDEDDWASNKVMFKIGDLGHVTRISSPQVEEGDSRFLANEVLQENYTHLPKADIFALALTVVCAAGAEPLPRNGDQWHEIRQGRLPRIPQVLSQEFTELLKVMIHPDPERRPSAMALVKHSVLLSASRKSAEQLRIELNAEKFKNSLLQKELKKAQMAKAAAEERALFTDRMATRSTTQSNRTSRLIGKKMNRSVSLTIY
b-catenin transl: alters nuclear translocation of beta-catenin in HeLa cells; immunofluorescence imaging; 190,000 tested, 0.3% active; nuclear translocation activity, % at 5 µM; AID 1665;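 active = nuclear translocation activity above 50% at 5 µM, with a well cell count of 50 or more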;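 also: per-cell ratio of nuclear to cytoplasmic median beta-catenin stain intensity; plate controls were DMSO negative control for no effect and GSK-3 inhibitor IX positive control for full effect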
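Read-out: Nuclear/cytoplasmic beta-catenin signal ratio, % activation | Assay system: Human HeLa cell line | Times: 24 h compound exposure at 37°C, 5% CO2 | Signal: Fluorescence imaging of beta-catenin antibody stain plus DAPI | Dosing: 5 µM primary, 0.02–20 µM confirmation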
* = called active by the depositor; i = inactive; ? = inconclusive; · = not tested or not shown; + = active, no number.

SMILES	MT stabilize HCS	Ins promoter up	Autophagy HCS	Wee1 degr inh	b-catenin transl
O=C1CCCCC1Sc1nnc(Nc2ccccc2)s1 (stereo not given)	8	-0.22	i	8.9*	-1
CCCCOC(=O)Nc1ccc(N2CCOCC2)cc1	3	·	i	2	0
CC(Oc1ccccc1F)C(=O)Nc1ccc2ccccc2c1 (stereo not given)	3	·	i	9.3*	1
O=C(NCCc1ccccc1)c1ccc(Cl)nc1	2	-0.04	i	4	-4
COCCCNC1=C(Cl)C(=O)c2ccccc2C1=O	·	0.05	·	-2	2
CCOC(=O)C1C(c2cccc([N+](=O)[O-])c2)C2C(=O)NN=C2CC1(C)O (stereo not given)	3	1.6	i	-4	0
Cc1cc(C(=O)CSc2cccc[n+]2[O-])c(C)n1-c1ccc(Br)cc1	4	-0.88	i	9.6*	4
COc1ccc(OC)c(S(=O)(=O)Nc2cc(OC)c(Cl)cc2OC)c1	3	-0.04	i	0	1
COC(=O)c1sccc1NC(=O)CC1C(=O)NCCN1C(=O)Nc1cc(Cl)ccc1OC (stereo not given)	·	-0.14	·	8.9*	1
CCOc1ccc(/C=N/NC(=O)CNC(=O)c2ccc(S(=O)(=O)N3CCOCC3)cc2)cc1	1	-0.47	i	1	1
NS(=O)(=O)c1ccc(CNS(=O)(=O)c2cccc3nonc23)cc1	·	-1.1	·	4	1
CCOc1ccccc1C(=O)N1CCN(c2cccc(Cl)c2)CC1	15*	-0.88	+	-1	69*
CCN(CC)S(=O)(=O)c1cccc(NC(=O)COc2ncnc3sccc23)c1	2	-0.16	i	-2	-1
O=C(Nc1ccc2c(c1)OCO2)c1cncc(Br)c1	6	0.86	i	21*	0
COc1ccc(CCN2C(=O)c3[nH]nc(-c4ccccc4O)c3C2c2cccc(Cl)c2)cc1 (stereo not given)	20*	-0.29	i	0	3
CCc1ccc(Nc2cc(=O)n(C3CCCCC3)c(=O)[nH]2)cc1	3	-1.2	i	2	·
COc1cc(C(=O)c2c(C)c(CCC#N)n3ccccc23)cc(OC)c1OC	20*	0.32	i	3	61*
CCOc1ccccc1NC(=O)NC(=O)N(C)S(=O)(=O)c1ccc(C)cc1	1	-0.21	i	-1	-1
CC(C)c1nc2sc3c(SCC(=O)NCc4ccco4)ncnc3c2c2c1CCC2	3	2.1	i	3	16
COCCN(C(=S)Nc1ccc(Cl)cc1OC)C1CCN(C(C)=O)CC1	·	0.69	·	7	2
CC1CCN(S(=O)(=O)c2ccc3c(c2)C(=NO)c2cc(S(=O)(=O)N4CCC(C)CC4)ccc2-3)CC1	19	?	+	-2	0
C=CCNC(=S)Nc1ccc(C)cc1[N+](=O)[O-]	2	0.58	i	9.1*	2
Fc1ccccc1NC(=S)NCc1ccc2c(c1)OCO2	2	-0.07	i	1	-2
COc1cc(C#N)c(NC(=O)CN2CCC(C(N)=O)CC2)cc1OC	2	0.42	i	0	-2
CN(C)N1C(N)=C(C#N)C(c2cccc3ccccc23)C2=C1CC(c1ccccc1)CC2=O (stereo not given)	12*	0.3	i	-2	12
SMILES	MT stabilize HCS	Ins promoter up	Autophagy HCS	Wee1 degr inh	b-catenin transl
CCN(CC(=O)Nc1cccc(OC)c1)CC(=O)Nc1ccc(C)cc1Cl	2	-0.53	i	-4	0
Nc1nc2n(n1)C(=O)CC(c1ccccc1)N2 (stereo not given)	2	·	i	0	-5
O=C1CN(C(=O)c2cc3ccccc3oc2=O)C(c2ccc(F)cc2)c2cc(Br)ccc2N1 (stereo not given)	4	0.76	+	2	-1
CC(CCCC(C)(C)O)NC(=O)c1ccc(OC2CCN(C(=O)C3CC3)CC2)cc1 (stereo not given)	4	0.22	i	8.9*	6
CCc1nnc(NC(=O)CSc2nc3c(c(=O)n2CC)SC(C)C3)s1 (stereo not given)	4	0.28	i	0	-1
O=C1N/C(=N/Nc2ccccc2)S/C1=C\c1ccccc1	3	3.2*	i	-3	2
Cc1cc(C(=O)CSc2nnc(NCc3ccccc3)s2)c(C)n1C	46	0.01	·	-2	111*
NC(=O)c1c(NC(=O)CSc2nnc(-c3ccco3)n2-c2ccccc2)sc2c1CCC2	23*	·	i	1	0
Cc1noc(C)c1CSc1nc2[nH]ncc2c(=O)n1-c1ccccc1	25*	-0.36	i	0	3
COc1ccc(NC(=O)CSC2CC(=O)N(c3ccc4c(c3)OCCO4)C2=O)cc1 (stereo not given)	2	1.1	i	-2	1
